Experimental data as given in article PMC5788574 (The Journal of comparative neurology, 2017).

Experiments:
[1] = ref Kimes et al., 2003; cited from earlier work
α4β2* nAChRs [2] = experiment: Rat brain [18F]Nifene PET/CT; assay type: in vivo; conditions: rat PET
In short: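 Sprague-Dawley rats (250–400 g) were induced with 4% isoflurane and kept on 2.5% during the scan. A bolus of about 24 MBq radiotracer was followed by dynamic acquisition for up to 120 min, then CT for attenuation correction. Images were normalized to stereotaxic space via an MRI rat template. Time-activity curves came from atlas-guided VOIs without partial volume correction. Logan noninvasive DVR, with BPND = DVR−1.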

α4β2* nAChRs [3] = experiment: Mouse brain [18F]Nifene PET/CT; assay type: in vivo; conditions: mouse PET
In short: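 BALB/c mice (25–30 g) were induced with 4% isoflurane and kept on 2% during the scan. A bolus of about 9.25 MBq radiotracer was followed by dynamic acquisition for up to 120 min, then CT for attenuation correction. Images were coregistered to an MRI mouse template. Time-activity curves came from atlas-guided VOIs without partial volume correction. Logan noninvasive DVR, with BPND = DVR−1.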

α4β2* nAChRs [4] = experiment: Human brain [18F]Nifene PET, distribution volume ratio; assay type: in vivo; conditions: for DVR ATR / DVR CB / DVR Frontal cortex / DVR LG / DVR OG / DVR Pit / DVR Red Nucleus / DVR SLF / DVR SN/VTA / DVR Thalamus: corpus callosum reference
In short: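 Eight healthy volunteers (4 male, 4 female), 21–69 years. Bolus of about 185 MBq radiotracer, then 90 min dynamic 3-D acquisition on an HR+ scanner. Frames were […], reconstructed by filtered back projection with a 4 mm Gaussian filter. FreeSurfer regions came from coregistered 3 T MRI. Parametric DVR images were made by MRTM2 with corpus callosum as reference.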

[5] = Tolerability of [18F]Nifene in human PET subjects; assay type: in vivo; conditions: 185 MBq, <0.10 μg per injection
In short: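 Healthy volunteers aged 21–69 (4 male, 4 female) studied under an FDA investigational new drug application. Each received a bolus of about 185 MBq radiotracer in sterile saline. Vital signs and laboratory results were assessed for adverse or clinically detectable pharmacologic effects.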

α4β2* nAChRs [6] = experiment: Rhesus monkey brain [18F]Nifene PET; assay type: in vivo, rhesus monkey (Macaca mulatta)
In short: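 Rhesus monkeys (8–10 kg) had ketamine/xylazine IM, or ketamine/atropine IM plus 1–2% isoflurane. A bolus of about 48–111 MBq radiotracer was followed by at least 120 min acquisition on an HR+ or microPET scanner. Data were binned into 23 frames and reconstructed by filtered back projection. Circular ROIs on cerebellum, thalamus, lateral geniculate and cortex gave time-activity curves and BPND.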

[7] = after intravenous administration; ref Kant et al., 2011; cited from earlier work
α4β2* nAChRs [8] = experiment: [18F]Nifene PET across species; assay type: in vivo; conditions: all species (mice, rats, monkeys, and humans)
[9] = partial agonist; ref Niaura, Jones, & Kirkpatrick, 2006; cited from earlier work
[10] = human PET, females Avg±SD (4 subjects)
[11] = human PET, males Avg±SD (4 subjects)
[12] = human PET, males Avg±SD (4 subjects), listed as 18F-Nifene

Structure (SMILES): Fc1ncccc1OC[C@@H]1CCN1 [[^18F]2-FA-85380, 2-fluoro-3-(2(S)-azetidinylmethoxy)pyridine]
- Dose with no adverse effects [1]: up to 10 pmol/kg

Structure (SMILES): [18F]c1ncccc1OC[C@@H]1C=CCN1 [[^18F]Nifene, 2-[18F]fluoro-3-[2-((S)-3-pyrrolinyl)methoxy]pyridine]
- Ratio of thalamus to cerebellum (α4β2* nAChRs [2]): 3.1
- Ratio of thalamus to cerebellum (α4β2* nAChRs [3]): 2
- Binding in habenula (α4β2* nAChRs [4]; human PET): low levels
- Ratio of thalamus to corpus callosum (α4β2* nAChRs [4]; human PET): 2.6
- DVR, anterior thalamic radiation (white matter) (α4β2* nAChRs [4]; human PET, all subjects): ~ 1.6
- DVR, red nucleus (α4β2* nAChRs [4]; human PET, all subjects): 1.6–1.7
- DVR, superior longitudinal fasciculus (α4β2* nAChRs [4]; human PET, all subjects): ~ 1.5
- DVR ATR (α4β2* nAChRs [4]; [10]): 1.67
- DVR CB (α4β2* nAChRs [4]; [10]): 1.54 ± 0.25
- DVR Frontal cortex (α4β2* nAChRs [4]; [10]): 1.38 ± 0.15
- DVR LG (α4β2* nAChRs [4]; [10]): 2.46 ± 0.07
- DVR OG (α4β2* nAChRs [4]; [10]): 1.41
- DVR Pit (α4β2* nAChRs [4]; [10]): 1.57
- DVR Red Nucleus (α4β2* nAChRs [4]; [10]): 1.73
- DVR SLF (α4β2* nAChRs [4]; [10]): 1.55
- DVR SN/VTA (α4β2* nAChRs [4]; [10]): 1.75 ± 0.09
- DVR Thalamus (α4β2* nAChRs [4]; [10]): 2.58 ± 0.11
- DVR ATR (α4β2* nAChRs [4]; [11]): 1.58
- DVR CB (α4β2* nAChRs [4]; [11]): 1.42 ± 0.18
- DVR Frontal cortex (α4β2* nAChRs [4]; [11]): 1.31 ± 0.11
- DVR LG (α4β2* nAChRs [4]; [11]): 2.17 ± 0.08
- DVR OG (α4β2* nAChRs [4]; [11]): 1.31
- DVR Pit (α4β2* nAChRs [4]; [11]): 1.45
- DVR Red Nucleus (α4β2* nAChRs [4]; [11]): 1.56
- DVR SLF (α4β2* nAChRs [4]; [11]): 1.38
- DVR SN/VTA (α4β2* nAChRs [4]; [11]): 1.60 ± 0.08
- DVR Thalamus (α4β2* nAChRs [4]; [11]): 2.24 ± 0.10
- DVR ATR (α4β2* nAChRs [4]; [12]): 1.58 ± 0.13
- DVR OG (α4β2* nAChRs [4]; [12]): 1.31 ± 0.12
- DVR Pit (α4β2* nAChRs [4]; [12]): 1.45 ± 0.22
- DVR Red Nucleus (α4β2* nAChRs [4]; [12]): 1.56 ± 0.13
- DVR SLF (α4β2* nAChRs [4]; [12]): 1.38 ± 0.15
- DVR ATR (α4β2* nAChRs [4]; human one PET): 1.68
- DVR CB (α4β2* nAChRs [4]; human one PET): 1.40
- DVR Frontal cortex (α4β2* nAChRs [4]; human one PET): 1.29
- DVR LG (α4β2* nAChRs [4]; human one PET): 2.17
- DVR OG (α4β2* nAChRs [4]; human one PET): 1.41
- DVR Pit (α4β2* nAChRs [4]; human one PET): 1.62
- DVR Red Nucleus (α4β2* nAChRs [4]; human one PET): 1.64
- DVR SLF (α4β2* nAChRs [4]; human one PET): 1.55
- DVR SN/VTA (α4β2* nAChRs [4]; human one PET): 1.53
- DVR Thalamus (α4β2* nAChRs [4]; human one PET): 2.25
- DVR ATR (α4β2* nAChRs [4]; human seven PET): 1.45
- DVR CB (α4β2* nAChRs [4]; human seven PET): 1.50
- DVR Frontal cortex (α4β2* nAChRs [4]; human seven PET): 1.34
- DVR LG (α4β2* nAChRs [4]; human seven PET): 2.17
- DVR OG (α4β2* nAChRs [4]; human seven PET): 1.33
- DVR Pit (α4β2* nAChRs [4]; human seven PET): 1.63
- DVR Red Nucleus (α4β2* nAChRs [4]; human seven PET): 1.37
- DVR SLF (α4β2* nAChRs [4]; human seven PET): 1.18
- DVR SN/VTA (α4β2* nAChRs [4]; human seven PET): 1.68
- DVR Thalamus (α4β2* nAChRs [4]; human seven PET): 2.13
- DVR ATR (α4β2* nAChRs [4]; human three PET): 1.47
- DVR CB (α4β2* nAChRs [4]; human three PET): 1.18
- DVR Frontal cortex (α4β2* nAChRs [4]; human three PET): 1.17
- DVR LG (α4β2* nAChRs [4]; human three PET): 2.08
- DVR OG (α4β2* nAChRs [4]; human three PET): 1.14
- DVR Pit (α4β2* nAChRs [4]; human three PET): 1.17
- DVR Red Nucleus (α4β2* nAChRs [4]; human three PET): 1.56
- DVR SLF (α4β2* nAChRs [4]; human three PET): 1.36
- DVR SN/VTA (α4β2* nAChRs [4]; human three PET): 1.55
- DVR Thalamus (α4β2* nAChRs [4]; human three PET): 2.22
- DVR ATR (α4β2* nAChRs [4]; human two PET): 1.69
- DVR CB (α4β2* nAChRs [4]; human two PET): 1.61
- DVR Frontal cortex (α4β2* nAChRs [4]; human two PET): 1.44
- DVR LG (α4β2* nAChRs [4]; human two PET): 2.26
- DVR OG (α4β2* nAChRs [4]; human two PET): 1.35
- DVR Pit (α4β2* nAChRs [4]; human two PET): 1.36
- DVR Red Nucleus (α4β2* nAChRs [4]; human two PET): 1.67
- DVR SLF (α4β2* nAChRs [4]; human two PET): 1.43
- DVR SN/VTA (α4β2* nAChRs [4]; human two PET): 1.66
- DVR Thalamus (α4β2* nAChRs [4]; human two PET): 2.37
- Tolerability in human subjects [5]: well tolerated in all the human subjects with no adverse side effects
- Tolerability in human subjects ([5]; listed as [^18F] Nifene): well tolerated with no adverse effects
- Ratio of thalamus to cerebellum (α4β2* nAChRs [6]): 3.2
- Radioactive components in rat brain [7]: the only radioactive component
- Thalamus reference region ratio (α4β2* nAChRs [8]): > 2

Structure (SMILES): c1cnc2cc3c(cc2n1)[C@@H]1CNC[C@H]3C1 [varen-cline]
- in vivo efficacy compared to nicotine [9]: 30–60%
